Bounds are passed on as bounds.

The target of test [1] is Transthyretin (Homo sapiens) (UniProt P02766). Nature of the test: Inhibition of L55P TTR fibril formation was measured at OD400. The test is classed as functional. Summed up: (§1)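 Stagnant fibril formation assay. TTR at 0.4 mg/mL in 10 mM sodium phosphate, 100 mM KCl, 1 mM EDTA, pH 7.6, was preincubated 30 min at 37 °C with compound added from DMSO stock. Acetate buffer then lowered the pH to 4.2 (wild type) or 5 (V30M, L55P), and samples stood unagitated 72 h at 37 °C. After vortexing, turbidity was read at 400 nm and expressed as percent of the no-inhibitor sample. Triplicates.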

For test [2] the target is unchanged. Nature of the test: (§2) Quaternary structure of the soluble protein after incubation of 3.6 uM of compound. It counts as functional.
For test [3] the target is unchanged. Briefly: Inhibition of V30M TTR fibril formation at OD400. The test is classed as functional. The essentials:
as §1

The target is the same in test [4]. Described as §2. It counts as functional. The source holds these as a separate data set.
For test [5] the target is unchanged. Briefly: Inhibition of wild type TTR fibril formation at OD400. The test is classed as functional. The essentials: as §1
For test [6] the target is unchanged. Described as §2. It counts as functional. This is another data set of the same source.
For test [7] the target is unchanged. Nature of the test: Quaternary structure of the soluble protein after incubation of 10.8 uM of compound.
The target is the same in test [8]. Briefly: Quaternary structure of the soluble protein after incubation of 3.6 uM L55P TTR with 10.8 uM of compound. The test is classed as functional. The essentials:
(§3)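 3.6 µM TTR (wild type, V30M or L55P) was held 72 h with 10.8 µM compound under stagnant fibril formation conditions at the variant's pH maximum. Precipitate was removed by spinning at 14 000 rpm, and the supernatant was analysed by analytical ultracentrifugation to give % tetramer, monomer and aggregate and MW.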

For test [9] the target is unchanged. Nature of the test: Quaternary structure of the soluble protein after incubation of 3.6 uM V30M TTR with 10.8 uM of compound. The test is classed as functional. Summed up: as §3
Test [10] shares this target. Briefly: Quaternary structure of the soluble protein after incubation of 3.6 uM wild type TTR with 10.8 uM of compound. It counts as functional. Summed up:
as §3

Test [11] is described as follows: First dissociation constant of the binding of compound to V30M TTR. The test is classed as functional. The essentials:
(§4)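 Isothermal titration calorimetry at pH 7.6 (100 mM phosphate, 100 mM KCl, 1 mM EDTA). A 435 µM ligand solution in this buffer, concentration set by ε280 = 10 400 M-1 cm-1, was titrated into cells holding 21.1 µM wild type, 20.1 µM V30M or 20.0 µM L55P TTR.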

The nature of test [12]: Second dissociation constant of the binding of compound to V30M TTR. It counts as functional. The essentials:
as §4

In test [13] the target is Transthyretin (Homo sapiens) (UniProt P02766). Nature of the test: First dissociation constant of the binding of compound to L55P TTR. The test is classed as functional. The essentials: as §4
Test [14] shares this target. Briefly: Second dissociation constant of the binding of compound to L55P TTR. It counts as functional. The essentials: as §4
Test [15] has the same target. Briefly: First dissociation constant of the binding of compound to wild type TTR. It counts as functional. Summed up: as §4
For test [16] the target is unchanged. Nature of the test: Second dissociation constant of the binding of compound to wild type TTR. It counts as functional. Summed up:
as §4

For the molecule `O=C(O)Cc1ccccc1Nc1cc(Cl)cc(Cl)c1`, the Formation was determined as 53% in [1], 27% in [3] and 30% in test [5]. Further, the results for the Tetramer in test [2], in [4] and in test [6] were 76%, greater than 95% and greater than 95%, respectively. In test [7], the Aggregate was determined as 24%.

Turning to `CCc1ccccc1Nc1c(Cl)cccc1Cl`, the Formation in [1] was 85%; in test [3], 70%; in test [5], 82%.

Consider `NC(=O)Cc1ccccc1Nc1c(Cl)cccc1Cl`, for which the Formation in [3] was found to be 67%; in [5], 65%.

As to `CC(C)c1ccccc1Nc1c(Cl)cccc1Cl`, the Formation was found to be 90% in test [1], 80% in test [3] and 85% in [5].

For the molecule `OCCc1ccccc1Nc1c(Cl)cccc1Cl`, the Formation was 90% in [1], 62% in [3] and 60% in test [5].

As to `O=C(O)c1cc(Cl)c(Nc2ccc([N+](=O)[O-])cc2)c(Cl)c1`, the Formation in test [1] is 75%; in [3], 33%; in test [5], 40%. Besides, the Tetramer in [8] is greater than 95%; in [9] it was 90%; in test [10], 93%. The values for the Aggregate in test [9] and in [10] were 10% and 7%, respectively.

Take `COC(=O)Cc1ccccc1Nc1c(Cl)cccc1Cl`: the figures for the Formation in test [1], in [3] and in test [5] were 90%, 90% and 78%, respectively.

`O=C(O)c1ccccc1Nc1cc(Cl)cc(Cl)c1`: the Formation in [1] was determined as 50%; in test [3], 30%; in [5], 34%.

With `ClCCc1ccccc1Nc1c(Cl)cccc1Cl`, the figures for the Formation in test [1], in test [3] and in [5] were 90%, 70% and 75%, respectively.

As to `O=C(O)Cc1ccccc1Nc1c(Cl)cc(C(=O)O)cc1Cl`, the Formation came out at 45% in test [1], 28% in test [3] and 32% in [5]. Besides, the Tetramer in test [2] was 95%; in [4], greater than 95%; in [6], 95%. Further, the Monomer in test [7] was found to be 5%.

Take `CCCc1ccccc1Nc1c(Cl)cccc1Cl`: the values for the Formation in test [1], in [3] and in [5] were 90%, 85% and 100%, respectively.

As to `O=C(O)Cc1ccccc1Nc1c(Cl)cccc1Cl`, the Kd1 in test [11] came out at 160 nM; in test [13], 380 nM; in test [15], 60 nM. The Kd2 in test [12] amounted to 3.9 µM; in test [14] it was 6.18 µM; in test [16], 1200 nM. The Formation was determined as 72% in [1], 33% in test [3] and 35% in test [5].

`O=C(O)c1ccccc1Nc1c(Cl)cccc1Cl`: the Formation in [3] turned out to be 27%; in [5], 30%.

The record behind these values is ChEMBL document CHEMBL1135801, “Synthesis, structure, and activity of diclofenac analogues as transthyretin amyloid fibril formation inhibitors” (J Med Chem, 2002).
